Experiments:
Type in all cases: functional, cell-based
[1] = test system: L1210; assay: Tested for inhibitory activity against murine cell line […], a strain sensitive to doxorubicin using MTT assay.; details: Mus musculus
Procedure, shortened: (§1)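 Murine L1210 leukaemia cells were tested as a drug-sensitive strain and as a multiple drug-resistant strain that is P-glycoprotein positive. Growth inhibition in both strains was read by MTT assay.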

[2] = Tested for inhibitory activity against human tumor cell line A549 (a non small, drug resistant cell line that does not produce P-glycoprotein) of lung carcinoma using sulforhodamine B assay.
[3] = test system: WiDr; assay: Tested for inhibitory activity against a sensitive strain of human colon carcinoma WiDr using sulforhodamine B assay (it is MRP positive but non-P-glycoprotein).
[4] = test system: UACC-375; assay: Tested for inhibitory activity against human tumor cell line UA375 of melanoma using sulforhodamine B assay.
[5] = test system: MCF7; assay: Tested for inhibitory activity against human tumor cell line MCF7, a strain resistant to mitoxantrone of breast carcinoma using sulforhodamine B assay.
[6] = test system: MCF7; assay: Tested for inhibitory activity against human tumor cell line D40, a strain resistant to doxorubicin of breast carcinoma using sulforhodamine B assay.
[7] = test system: L1210; assay: Tested for inhibitory activity against murine cell line […], a strain resistant to doxorubicin using MTT assay.; details: Mus musculus; procedure, shortened: as §1
[8] = test system: WiDr; assay: Tested for inhibitory activity against a multi drug resistant (MDR) strain of human colon carcinoma WiDr using sulforhodamine B assay (it is MRP positive but non-P-glycoprotein).
[9] = test system: OVCAR-3; assay: Tested for inhibitory activity against human tumor cell line OVCAR-3, a resistant ovarian carcinoma using sulforhodamine B assay.
[10] = test system: MCF7; assay: Tested for inhibitory activity against human tumor cell line MCF7, a strain sensitive to doxorubicin of breast carcinoma using sulforhodamine B assay.
[11] = test system: OVCAR-3; assay: Tested for inhibitory activity against human tumor cell line OVCAR-3 a resistant ovarian carcinoma using sulforhodamine B assay.
[12] = test system: L1210; assay: Tested for inhibitory activity against murine cell line […] leukemia, a strain resistant to doxorubicin using MTT assay.; details: Mus musculus; procedure, shortened: as §1
[13] = test system: L1210; assay: Tested for inhibitory activity against murine cell line […] leukemia, a strain sensitive to doxorubicin using MTT assay.; details: Mus musculus; procedure, shortened: as §1

Row | SMILES | IC50 [1] | IC50 [2] | IC50 [3] | IC50 [4] | IC50 [6] | IC50 [7] | IC50 [8] | IC50 [9] | IC50 [10] | IC50 [11] | IC50 [12] | IC50 [13] | IC50 [5]
1 | CN(C)CCN1C(=O)c2cccc3c2c(cc2c(N)cccc23)C1=O | 54 nM | 280 nM | 280 nM | 1080 nM | 590 nM | 54 nM | 525 nM | 541 nM | 550 nM |  |  |  | 550 nM
2 | CN(C)CCN1C(=O)c2cccc3c2c(cc2c(O)cccc23)C1=O | 810 nM | 420 nM | 320 nM | 540 nM | 560 nM | 1350 nM | 500 nM | 810 nM | 625 nM |  |  |  | 340 nM
3 | CN(C)CCN1C(=O)c2cccc3c2c(cc2ncccc23)C1=O |  | 32 nM | 110 nM | 617 nM | 320 nM |  | 260 nM |  | 170 nM | 986 nM | 367 nM | 493 nM | 230 nM
4 | O=C1c2c(O)ccc(O)c2C(=O)c2c(NCCNCCO)ccc(NCCNCCO)c21 [MITOXANTRONE] | 10 nM | 3 nM | 8 nM |  |  |  |  | 6 nM | 9 nM |  |  |  | 
5 | CN(C)CCN1C(=O)c2cccc3cc(N)cc(c23)C1=O [AMONAFIDE] |  | 1100 nM |  |  |  |  |  |  |  |  |  |  | 
6 | COc1cccc2c1cc1c3c(cccc32)C(=O)N(CCN(C)C)C1=O | 520 nM | 870 nM | 900 nM | 520 nM | 820 nM | 1560 nM | 1300 nM | 20 nM | 860 nM |  |  |  | 900 nM
7 | CC(=O)Nc1ccc2cc3c(c4c2c1C(=O)N(CCN(C)C)C4=O)CCCC3 | 60 nM | 32 nM | 31 nM | 132 nM | 130 nM | 36 nM | 240 nM | 48 nM | 40 nM |  |  |  | 40 nM
8 | CN(C)CCN1C(=O)c2cccc3c2c(cc2cccc(N)c23)C1=O | 54 nM | 37 nM | 240 nM | 244 nM | 290 nM | 50 nM | 460 nM | 68 nM | 130 nM |  |  |  | 150 nM
9 | CN(C)CCN1C(=O)c2cccc3c2c(cc2ccccc23)C1=O | 197 nM | 220 nM | 240 nM | 564 nM | 500 nM | 165 nM | 420 nM | 564 nM | 220 nM |  |  |  | 280 nM
10 | CC(=O)Nc1ccc2c3c(cc4cccnc42)C(=O)N(CCN(C)C)C(=O)c13 | 424 nM | 150 nM | 130 nM | 212 nM | 290 nM | 127 nM | 195 nM | 424 nM | 270 nM |  |  |  | 270 nM
11 | CN(C)CCN1C(=O)c2cc3cccnc3c3ccc(N)c(c23)C1=O | 233 nM | 170 nM | 160 nM | 117 nM | 310 nM | 186 nM | 210 nM | 466 nM | 270 nM |  |  |  | 310 nM
12 | CN(C)CCN1C(=O)c2cccc3c2c(cc2cccc([N+](=O)[O-])c23)C1=O | 751 nM | 950 nM | 800 nM | 751 nM | 620 nM | 501 nM | 2400 nM | 626 nM | 360 nM |  |  |  | 440 nM
13 | CN(C)CCN1C(=O)c2cc(N)cc3cc4c(c(c23)C1=O)CCCC4 | 73 nM | 170 nM | 230 nM | 610 nM | 900 nM | 26 nM | 1600 nM | 488 nM | 240 nM |  |  |  | 320 nM
14 | CN(C)CCN1C(=O)c2cccc3c2c(cc2c(Cl)cccc23)C1=O | 769 nM | 22 nM | 20 nM | 513 nM | 80 nM | 513 nM | 110 nM | 513 nM | 60 nM |  |  |  | 19 nM

Further compounds by falling IC50 [2], results first:

Row | IC50 [1] | IC50 [2] | IC50 [3] | IC50 [4] | IC50 [6] | IC50 [7] | IC50 [8] | IC50 [9] | IC50 [10] | IC50 [11] | IC50 [12] | IC50 [13] | SMILES | IC50 [5]
15 | 984 nM | 850 nM | 1200 nM | 4270 nM | 1300 nM | 1530 nM | 1500 nM | 4270 nM | 1700 nM |  |  |  | CN(C)CCN1C(=O)c2cc(NC(=O)C(C)(C)C)cc3cc4c(c(c23)C1=O)CCCC4 | 1000 nM
16 | 2190 nM | 750 nM | 750 nM | 8750 nM | 2000 nM | 1750 nM | 800 nM | 656 nM | 950 nM |  |  |  | CN(C)CCN1C(=O)c2c(NC(=O)C(C)(C)C)ccc3cc4c(c(c23)C1=O)CCCC4 | 1300 nM
17 | 43 nM | 220 nM | 195 nM | 309 nM | 400 nM | 26 nM | 370 nM | 862 nM | 210 nM |  |  |  | CN(C)CCN1C(=O)c2cccc3c2c(cc2cccnc23)C1=O | 320 nM
18 | 540 nM | 160 nM | 260 nM | 405 nM | 675 nM | 540 nM | 2300 nM | 675 nM | 625 nM |  |  |  | CN(C)CCN1C(=O)c2cccc3c2c(cc2cccc(O)c23)C1=O | 390 nM
19 | 50 nM | 154 nM | 135 nM | 175 nM | 170 nM | 50 nM | 175 nM | 50 nM | 150 nM |  |  |  | CN(C)CCN1C(=O)c2cccc3c2c(cc2c([N+](=O)[O-])cccc23)C1=O | 180 nM
20 | 256 nM | 45 nM | 220 nM | 179 nM | 286 nM | 231 nM | 380 nM | 385 nM | 160 nM |  |  |  | CN(C)CCN1C(=O)c2cccc3c2c(cc2cccc(Cl)c23)C1=O | 150 nM
21 |  | 22 nM |  |  |  |  |  |  |  |  |  |  | COc1cccc2c1C(=O)c1c(O)c3c(c(O)c1C2=O)C[C@@](O)(C(=O)CO)C[C@@H]3O[C@H]1C[C@H](N)[C@H](O)[C@H](C)O1 [DOXORUBICIN] | 
22 | 11 nM | 18 nM | 130 nM | 223 nM | 230 nM | 8 nM | 220 nM | 70 nM | 100 nM |  |  |  | CN(C)CCN1C(=O)c2cccc3cc4c(c(c23)C1=O)CCCC4 | 150 nM
23 | 11 nM | 13 nM | 79 nM | 187 nM | 110 nM | 2 nM | 450 nM | 80 nM | 120 nM |  |  |  | CN(C)CCN1C(=O)c2c(N)ccc3cc4c(c(c23)C1=O)CCCC4 | 130 nM
24 |  | 10 nM |  |  |  |  |  |  |  |  |  |  | CN(C)CCN1C(=O)c2cccc3cc4ccccc4c(c23)C1=O [AZONAFIDE] | 

Reference: ChEMBL document CHEMBL1133612, “Analogues of amonafide and azonafide with novel ring systems” (J Med Chem, 2000)
